Experimental data gathered from unrelated publications.
Each line is one published result; the experiments were not run side by side.
Target: Death-associated protein kinase 3 (DAPK3, Homo sapiens, UniProt O43293)

| SMILES | effect on | action | method | tested at | endpoint | result |
| --- | --- | --- | --- | --- | --- | --- |
| Cn1cc(-c2cccc(N3CCc4c(sc5c4CC(C)(C)C5)C3=O)c2CO)cc(Nc2ccncn2)c1=O | enzyme activity | inhibitor |  | 1 µM | inhibition | -6% |
| Cc1nn(C)cc1-c1nc2c(N3CCN(Cc4ccc(Cl)cc4)CC3)c(Cl)cnc2[nH]1 | binding |  | competition with immobilised ligand | 1 µM | remaining binding | 84% |
| O=c1[nH]c2ccccc2n1C1CCN(Cc2ccc(-c3[nH]c4cc5ncnc5cc4nc3-c3ccccc3)cc2)CC1 | cell-free assay |  |  | 0.5 µM | remaining signal | 106% |
| Cn1cncc1[C@](O)(COc1ccc(C#N)cc1-c1ccc(OC(F)(F)F)cc1)c1ccc(C#N)cc1 | cell-free assay |  | competition with immobilised ligand | 1 µM | remaining binding | 88% |
| Nc1ncc(-c2nc(N3CCOCC3)nc(N3CCOCC3)n2)c(C(F)F)n1 | binding |  | competition with immobilised ligand | 10 µM | remaining binding | 80% |
| CC(C)(C)c1cc(C=C(C#N)C#N)cc(Br)c1O | enzyme activity | inhibitor |  | 0.5 µM | remaining activity | 96.4% |
| Cn1cc(-c2cc(F)cc(N3CCn4c(cc5c4CCCC5)C3=O)c2CO)cc(Nc2ccc(N3CCN(C4COC4)CC3)cn2)c1=O | enzyme activity | inhibitor |  | 0.1 µM | inhibition | 3% |
| COc1ncccc1-c1cnn2ccc(N3CCN(C(=O)OC(C)C)CC3)nc12 | binding |  | competition with immobilised ligand | 1 µM | remaining binding | 98% |
